Assay results from ChEMBL document CHEMBL4334447, “Discovery of 4-Aminoquinoline-3-carboxamide Derivatives as Potent Reversible Bruton's Tyrosine Kinase Inhibitors for the Treatment of Rheumatoid Arthritis” (J Med Chem, 2019).
Active and inactive are the calls of the source. The calls are words filed in the database; no cut-off is given here.

Key:
Homo sapiens [1] = organism: Homo sapiens; assay: Selectivity ratio of IC50 for human full-length recombinant FYN to IC50 for inhibition of FAM-labeled peptide binding to full-length human N-terminal GST-tagged BTK (2 to 659 residues) expressed in baculovirus infected Sf21 insect cells
Outline: (§1)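 Ratio of kinase IC50 to BTK IC50. BTK measured by off-chip mobility shift: compound preincubated 10 min with BTK in 50 mM HEPES pH 7.5, 0.01% Brij-35, then FAM-labelled peptide and ATP added, 28 °C. Stopped with EDTA buffer; percent conversion fitted for IC50. Each panel kinase assayed in triplicate.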

Homo sapiens [2] = organism: Homo sapiens; assay: Selectivity ratio of IC50 for human full-length recombinant YES to IC50 for inhibition of FAM-labeled peptide binding to full-length human N-terminal GST-tagged BTK (2 to 659 residues) expressed in baculovirus infected Sf21 insect cells; outline: as §1
[3] = Stability in human plasma assessed as parent compound remaining at 1 uM measured after 2 hrs by LC-MS/MS analysis; assay type: ADME, cell-free; settings: read-out: Stability
Outline: (§2)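 Compound at 1 µM initial concentration incubated 2 h at 37 °C in plasma. Quenched with 10 volumes of methanol containing internal standard, then centrifuged. Supernatant diluted with an equal volume of water and analysed by LC-MS/MS. Read-out is % parent remaining. Mean of three separate assays run in triplicate.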

[4] = Stability in Beagle dog plasma assessed as parent compound remaining at 1 uM measured after 2 hrs by LC-MS/MS analysis; assay type: ADME, cell-free, Canis lupus familiaris; settings: read-out: Stability; outline: as §2
[5] = Stability in Sprague-Dawley rat plasma assessed as parent compound remaining at 1 uM measured after 2 hrs by LC-MS/MS analysis; assay type: ADME, cell-free; settings: read-out: Stability; outline: as §2
[6] = Stability in mouse plasma assessed as parent compound remaining at 1 uM measured after 2 hrs by LC-MS/MS analysis; assay type: ADME, cell-free; settings: read-out: Stability; outline: as §2
[7] = Stability in monkey plasma assessed as parent compound remaining at 1 uM measured after 2 hrs by LC-MS/MS analysis; assay type: ADME, cell-free, Macaca mulatta; settings: rhesus monkey, read-out: Stability; outline: as §2
[8] = Clearance in Sprague-Dawley rat at 2 mg/kg, iv by LC-MS/MS analysis; assay type: ADME, organism-based; settings: in vivo
Outline: (§3)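 Male Sprague-Dawley rats (187-205 g, n=6 per route). IV group: 2 mg/kg by tail vein in 10% DMSO/90% PEG400, fed animals. Oral group: 5 mg/kg as a 0.5% methylcellulose suspension, fasted animals. Jugular cannula blood taken pre-dose and from 0.033 h (iv only) to 24 h. Plasma stored at -20 °C and analysed by LC-MS/MS.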

[9] = Volume of distribution in Sprague-Dawley rat at 2 mg/kg, iv or 5 mg/kg, po by LC-MS/MS analysis; assay type: ADME, organism-based; settings: in vivo; outline: as §3
[10] = Half life in Sprague-Dawley rat at 2 mg/kg, iv by LC-MS/MS analysis; assay type: ADME, organism-based; settings: in vivo; outline: as §3
[11] = Oral bioavailability in Sprague-Dawley rat at 5 mg/kg by LC-MS/MS analysis; assay type: ADME, organism-based; settings: in vivo; outline: as §3
Mus musculus = assay: Antiarthritic activity in complete freund's adjuvant-induced DBA/1 mouse arthritis model assessed as reduction in paw volume at 10 mg/kg, po qd administered starting from 29 day post-CFA challenge and measured on day 29, 33, 36, 40 and 43 by caliper method; assay type: functional, organism-based
Outline: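 Male DBA/1 mice (18-20 g, 4-6 weeks) immunized intradermally at the tail base with bovine type II collagen in CFA on day 0, then challenged with collagen II in IFA on day 20. Randomized on day 29 and dosed orally once daily (n=6 per group) with vehicle as control. Paw thickness measured by caliper on days 29, 33, 36, 40 and 43. Mean ± SEM; Dunnett's test vs vehicle.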

[12] = Toxicity in complete freund's adjuvant-induced DBA/1 mouse arthritis model assessed as change in body weight at 10 mg/kg, po qd administered starting from 29 day post-CFA challenge and measured on day 29, 33, 36, 40 and 43; assay type: organism-based; settings: in vivo, 696 h
Outline: (§4)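 CIA in male DBA/1 mice: intradermal bovine type II collagen in CFA on day 0, collagen II in IFA boost on day 20. Randomized on day 29 and given oral doses once daily (n=6 per group) alongside vehicle and naive groups. Body weights recorded over the study days.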

[13] = Toxicity in complete freund's adjuvant-induced DBA/1 mouse arthritis model assessed as effect on appetite at 10 mg/kg, po qd administered starting from 29 day post-CFA challenge and measured on day 29, 33, 36, 40 and 43; assay type: organism-based; settings: in vivo, 696 h; outline: as §4
[14] = target: Tyrosine-protein kinase BTK (Homo sapiens, UniProt Q06187, C481S); assay: biochemical
Sequence of Tyrosine-protein kinase BTK (Q06187 whole entry C481S): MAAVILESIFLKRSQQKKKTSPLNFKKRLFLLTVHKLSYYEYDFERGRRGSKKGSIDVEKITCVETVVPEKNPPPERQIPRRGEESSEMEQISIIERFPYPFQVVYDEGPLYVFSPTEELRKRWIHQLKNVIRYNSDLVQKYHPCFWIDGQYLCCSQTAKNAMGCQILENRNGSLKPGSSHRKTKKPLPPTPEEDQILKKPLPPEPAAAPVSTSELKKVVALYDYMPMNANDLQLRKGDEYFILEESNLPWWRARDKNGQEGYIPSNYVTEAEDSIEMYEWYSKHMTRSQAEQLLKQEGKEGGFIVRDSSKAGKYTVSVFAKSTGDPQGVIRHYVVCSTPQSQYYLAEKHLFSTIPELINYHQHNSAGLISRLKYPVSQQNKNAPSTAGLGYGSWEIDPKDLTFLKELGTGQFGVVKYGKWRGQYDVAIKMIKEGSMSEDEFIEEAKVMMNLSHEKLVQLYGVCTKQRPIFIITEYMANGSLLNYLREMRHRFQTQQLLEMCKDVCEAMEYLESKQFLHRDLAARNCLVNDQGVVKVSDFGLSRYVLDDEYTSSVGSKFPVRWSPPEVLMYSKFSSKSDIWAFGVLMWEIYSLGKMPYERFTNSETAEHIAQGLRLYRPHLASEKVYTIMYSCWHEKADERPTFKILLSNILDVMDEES

Structure (SMILES): COc1cc2cn[nH]c2cc1-c1ccc(F)c2c(N)c(C(N)=O)cnc12
- Ratio IC50 (Homo sapiens [1]): 31
- Ratio IC50 (Homo sapiens [2]): > 1000
- remaining at 2 h, 1 µM [3]: 93%
- remaining at 2 h, 1 µM [4]: 88%
- remaining at 2 h, 1 µM [5]: 96%
- remaining at 2 h, 1 µM [6]: 98%
- remaining at 2 h, 1 µM [7]: 88%
- clearance [8]: 20.8 mL/min/kg
- Vd [9]: 2.1 L/kg
- half-life [10]: 1.2 h
- bioavailability [11]: 25%
- Activity (Mus musculus): Active
- Activity [12]: Non-Toxic
- Activity [13]: Non-Toxic
- IC50 [14]: 0.039 µM
